Sampled rows, rich in hits. Any-hit rate of the full collection: about 3%.
Rad51 HR inh: Rad51 (human) homologous recombination inhibition; Q06609; hRad51 DNA strand exchange, fluorescence dequenching; inhibition, % at 10 µM; 0.085% of 200,000 active; AID 1385;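 active = inhibition above 40% at the single screening dose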
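Assay system: Human Rad51 nucleoprotein filaments preassembled on unlabelled ssDNA | Reagent: Donor/quencher-labelled 47-bp dsDNA substrate | Doses: One concentration, 10 µM final | Times: 37 °C 15-min filament assembly, 30-min compound preincubation, 15-min exchange | Technique: Fluorescein emission 520 nm, excitation 485 nm | Benchmarks: Plate control and blank wells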
ROMK primary: modulators of human ROMK potassium channel; AID 1918; B-score at 10 µM; Tet-inducible ROMK, thallium flux fluorescence; actives lie on both sides; P48048; 2% of 130,000 active;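 active = signal ratio slope over the read window, or its plate-corrected B-score, at least 3 SD from the plate mean, either direction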;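 also: B-score of the F/F0 ratio slope over 7 to 12 s after thallium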
PKD1 kinase inh: blocks activity of human protein kinase D1; 0.056% of 200,000 active; PKD1 kinase fluorescence polarization assay; inhibition, % (concentration not given with the values); in the data active = inhibition above about 50%
Target sequence (Q15139 whole entry, looked up): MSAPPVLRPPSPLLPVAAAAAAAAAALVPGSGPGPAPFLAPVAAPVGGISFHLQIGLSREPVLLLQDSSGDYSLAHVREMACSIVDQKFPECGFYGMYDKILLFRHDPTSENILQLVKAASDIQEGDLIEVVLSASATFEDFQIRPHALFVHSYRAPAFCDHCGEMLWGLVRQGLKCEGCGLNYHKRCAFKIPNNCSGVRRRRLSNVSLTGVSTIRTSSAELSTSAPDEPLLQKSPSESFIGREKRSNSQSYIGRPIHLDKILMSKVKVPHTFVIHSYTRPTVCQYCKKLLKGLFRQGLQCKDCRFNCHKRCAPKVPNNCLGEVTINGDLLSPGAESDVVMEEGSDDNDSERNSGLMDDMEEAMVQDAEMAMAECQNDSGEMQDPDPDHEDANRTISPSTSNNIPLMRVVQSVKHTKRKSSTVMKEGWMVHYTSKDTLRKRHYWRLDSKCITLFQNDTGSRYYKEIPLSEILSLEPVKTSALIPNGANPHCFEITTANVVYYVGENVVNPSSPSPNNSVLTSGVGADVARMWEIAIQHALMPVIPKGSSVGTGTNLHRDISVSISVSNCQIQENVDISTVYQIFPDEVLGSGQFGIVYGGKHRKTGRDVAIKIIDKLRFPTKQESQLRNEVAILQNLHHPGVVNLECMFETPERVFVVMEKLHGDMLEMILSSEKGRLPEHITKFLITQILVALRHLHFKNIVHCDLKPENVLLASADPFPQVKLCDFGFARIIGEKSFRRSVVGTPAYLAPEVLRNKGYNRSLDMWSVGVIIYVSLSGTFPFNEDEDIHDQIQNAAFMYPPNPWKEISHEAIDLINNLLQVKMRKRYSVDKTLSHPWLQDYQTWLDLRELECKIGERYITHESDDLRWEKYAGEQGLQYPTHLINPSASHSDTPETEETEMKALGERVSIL
Cl transport mod: KCC2 (human) Cl- transport modulation. KCC2 cells, thallium flux FluoZin-2 fluorescence. B-score of Tl+ flux slope (higher = more flux/activation; lower = inhibition) at 10 µM. Q9H2X9. 2.2% of 190,000 active. AID 1456;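 active = thallium flux slope and its plate-corrected score both differing from the plate sample mean at a set confidence after two filtering rounds, in either direction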;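 also: slope of fluorescence scaled to starting intensity during 10 to 20 s after thallium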
ROMK hit retest: human ROMK channel modulation, retest confirmation | ROMK thallium flux, fluorescence ratio; stronger effect = lower value | AID 1917 | shares compounds with ROMK primary | 54% of 3,000 active | normalized thallium flux (F/F0 slope) at 10 µM;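 active = Flux at 10 µM at least 3 SD below or above vehicle control mean in one or both replicates; inconclusive = no clear call, values can overlap the other calls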
Numbers stand for hits; i = inactive; ? = inconclusive; nt = no result shown.

SMILES	Rad51 HR inh	ROMK primary	PKD1 kinase inh	Cl transport mod	ROMK hit retest
O=C(c1ccccc1)c1c2c(cc3sc4ccccc4[n+]13)-c1cccc3cccc-2c13	i	nt	i	i	0.045
CC(=O)NC12CC3CC(C1)CC(C(=O)OCC(=O)NC(=O)c1cccn1C)(C3)C2	i	i	i	i	nt
O=C(C1CCN(S(=O)(=O)c2cnc[nH]2)CC1)N(CCc1ccccc1)Cc1ccccc1	nt	i	i	i	nt
COc1cc(/C=C2/CC/C(=C/c3ccc(O)c(OC)c3)C2=O)ccc1O	nt	nt	nt	i	0.051
O=C(O)c1ccc(COc2ccc3ccccc3c2/C=C2/NC(=O)N(c3ccccc3)C2=O)cc1	i	i	i	i	nt
CN(Cc1cccs1)C(=O)c1ccc(S(=O)(=O)N2CCCCC2)cc1	i	nt	nt	i	nt
CC(C)(C)Nc1nc(Cl)nc(NCc2ccccc2)n1	i	-8.5	nt	i	0.047
COC(Cc1n[nH]c(=S)n1-c1ccccc1)OC	i	nt	i	i	i
CCOC(=O)COc1ccc2c(c1)c(C(=O)OCC)c(C)n2CC	i	i	i	i	nt
CCNc1nc(OC)nc(N2CCC(Cc3ccccc3)CC2)n1	nt	nt	i	i	nt
Cc1cc(CSc2nc(C)cc(=O)[nH]2)c2ncccc2c1	i	-11	i	i	i
CC(=O)NCCc1c[nH]c2ccc(O)cc12	i	nt	nt	nt	nt
O=C(Nc1cccc(N=Cc2cc(Br)cc(Br)c2O)c1)c1ccco1	i	nt	i	i	0.11
Fc1ccc(NCc2nnc(SCc3nnc(-c4ccccc4)o3)n2Cc2ccccc2)cc1	i	-4.8	i	i	0.05
COc1ccccc1/C=N/NC(=O)CC(=O)Nc1ccc(Cl)c(Cl)c1	i	-3.8	i	i	i
Cc1ccc([N+](=O)[O-])cc1S(=O)(=O)Nc1ccccn1	nt	i	i	i	nt
O=C(c1cnn2cccnc12)N1CCN(Cc2ccc3c(c2)OCO3)CC1	i	nt	i	i	nt
O=C(Oc1coc(CSc2ncccn2)cc1=O)c1ccccc1[N+](=O)[O-]	i	i	i	i	i
COc1cc(C=C2C(=O)c3ccccc3C2=O)ccc1O	i	nt	nt	nt	nt
Cn1ncc([N+](=O)[O-])c1C(=O)Nc1ccc(-c2nc3ccccc3o2)cc1	i	i	i	i	nt
O=C(CN1CCN(Cc2ccccc2)CC1)N/N=C/c1ccc(Br)s1	i	nt	nt	i	nt
Cc1csc(SCC(=O)Nc2ccccc2[N+](=O)[O-])n1	i	-18.7	i	i	?
CCN(CC)CC(=O)Nc1ccccc1SCC(=O)Nc1ccsc1C(=O)OC	i	i	i	i	nt
CCCCn1c(CCC(=O)O)nc2cc(S(=O)(=O)N(CC)CC)ccc21	i	nt	nt	i	nt
O=C1C(Br)=Cc2cccc3cccc1c23	nt	nt	nt	i	0.049
SMILES	Rad51 HR inh	ROMK primary	PKD1 kinase inh	Cl transport mod	ROMK hit retest
Cc1ccc2nc3cc([N+](=O)[O-])cc([N+](=O)[O-])c3cc2c1	i	i	i	i	nt
c1cc2c3c(cccc3c1)NC1(CCC3(CC1)Nc1cccc4cccc(c14)N3)N2	i	nt	nt	i	0.05
COc1ccc(OC)c(NC(=O)c2ccc(-c3cccs3)cc2)c1	i	i	i	i	nt
O=S(=O)(NC1CCN(Cc2ccccc2)CC1)c1ccc2ccccc2c1	i	-3.47	i	i	0.0644
CC1CCN(C2CC(=O)N(c3ccccc3)C2=O)CC1 (stereo not given)	i	i	i	i	nt
Cc1ccc(N=C(N)N=C(N)N)c(C)c1	i	nt	nt	i	nt
Cc1cc2ccccc2n1CCNC(=O)c1cccs1	i	nt	i	nt	0.069
C(#CCN1CCOCC1)COCCOC(c1ccccc1)c1ccccc1	i	1	i	i	i
COc1cc(OC)nc(NC(=O)CS(=O)(=O)c2ccccc2)n1	i	nt	i	i	nt
CCN(CC)CCCN(C(=O)c1ccco1)c1nc(-c2ccc(C)cc2)cs1	i	-3.5	i	i	0.057
N#CC1=C(N)SC(N)=C(C#N)C1c1ccc(C(F)(F)F)cc1	nt	-3.5	i	i	0.045
CCN(CC(=O)Nc1ccc(OC)c(Cl)c1)CC(=O)NC(C)C	i	i	i	i	nt
CC1CCN(CC(=O)Nc2ccc(N3CCCCCC3)cc2)CC1	i	i	i	i	nt
O=c1c(Cl)c(N2CCC3(CC2)OCCO3)cnn1C12CC3CC(CC(C3)C1)C2	i	nt	nt	i	nt
N#C/C(=C\c1cccc([N+](=O)[O-])c1)c1nnc2n1CCCCC2	i	-4.4	i	i	0.046
COc1cc(NC(=O)CN2CCN(c3ccccc3O)CC2)c(C)cc1[N+](=O)[O-]	i	-4.41	i	i	0.0491
O=C(O)CN(c1ccccc1)S(=O)(=O)c1cc(C(F)(F)F)cc(C(F)(F)F)c1	i	nt	i	i	nt
CN(C)c1ccc(/C=C(\C#N)C(=O)c2ccccc2)cc1	nt	nt	nt	i	0.066
COCCn1c(=NC(=O)C(C)(C)C)sc2cc([N+](=O)[O-])ccc21	nt	i	i	i	nt
C[C@H]1[C@H](C)CC[C@]2(C)CC[C@]3(C)C(=CC[C@@H]4[C@@]5(C)CC[C@@H](O)[C@](C)(C(=O)O)[C@@H]5CC[C@]43C)[C@H]12	i	nt	nt	i	i
CC(C)(C)c1ccc(-c2cn(-c3ccc(Br)cc3)c3[n+]2CCCS3)cc1	i	-2.5	i	i	0.055
CC(C)(C)NC(=O)C(c1cccs1)N(CC1CCCO1)C(=O)Cn1nnc(-c2cccs2)n1 (stereo not given)	i	i	i	i	nt
CCN(CC)CCN(Cc1cc2cc(C)ccc2[nH]c1=O)C(=O)Nc1ccccc1OC	i	nt	i	i	nt
CN(CC(=O)NCCc1ccc(F)cc1)Cc1cccc(Cl)c1	i	i	i	i	nt
COc1cc2[nH]c(=S)n(C3CC3)c(=O)c2cc1OC	i	i	i	i	nt
SMILES	Rad51 HR inh	ROMK primary	PKD1 kinase inh	Cl transport mod	ROMK hit retest
O=C(NCC1CCCO1)c1ccc(COc2ccccc2Br)cc1 (stereo not given)	nt	i	i	i	nt
O=C(CCl)c1ccc2c(c1)CCN2C(=O)C1CC1	i	-2.8	i	i	0.064
c1ccc(CN2CN=C(Nc3nc4ccccc4s3)NC2)cc1	i	i	i	i	nt
CCOc1ccc(C2C(C(=O)c3ccc(C)o3)=C(O)C(=O)N2CCN2CCOCC2)cc1OC (stereo not given)	i	1.8	i	i	i
CCn1c(=O)c([N+](=O)[O-])c(N2CCN(Cc3ccc4c(c3)OCO4)CC2)c2ccccc21	i	nt	nt	i	0.0639
CCc1ccc2[nH]c(=O)c(CN(CCN(CC)CC)C(=S)NCc3ccco3)cc2c1	i	-3.3	i	i	0.064
O=C(NCc1cccnc1)/C(=C/c1ccc(-c2ccc(Cl)cc2)o1)S(=O)(=O)c1ccccc1	i	nt	i	i	0.055
Cc1ccccc1CN1CCc2c(OCC(=O)N3CCCc4ccccc43)cccc2C1=O	i	i	i	i	i
Cc1ccc(-c2nn(-c3ccccc3)cc2CSC(=N)N)cc1	i	nt	i	i	0.052

Source: PubChem (several laboratories)
